Measured values reported in ChEMBL document CHEMBL1629471, “Synthesis of (S)-(+)-decursin and its analogues as potent inhibitors of melanin formation in B16 murine melanoma cells” (Eur J Med Chem, 2010).

Columns and labels:
B16-F10 [1] = test: Inhibition of melanin production in mouse B16F10 cells at 100 uM after 2 days; format: functional; settings: B16-F10, 48 h
Method in brief: (§1)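 Extracellular melanin release: B16 murine melanoma cells seeded at 1×10^5 per well overnight, then alpha-MSH added with or without compound in phenol red-free DMEM for 2 d. Melanin in the medium quantified by absorbance at 405 nm. Cells were maintained in DMEM with 10% heat-inactivated FBS and 1% penicillin-streptomycin at 37 °C, 5% CO2.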

[2] = Cytotoxicity against mouse B16F10 cells assessed as cell viability after 24 hrs by MTT assay; format: cell-based, B16-F10; design: concentration or dose not given beside the values
Method in brief: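 B16 murine melanoma cells (DMEM, 10% heat-inactivated FBS, 1% penicillin-streptomycin, 5% CO2, 37 °C) exposed to compounds or no compound for 24 h. MTT (5 mg/ml in PBS) added, 3 h at 37 °C, formazan dissolved in DMSO, absorbance read at 570 nm.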

B16-F10 [3] = test: Inhibition of melanin production in mouse B16F10 cells at 500 uM after 2 days; format: functional; settings: B16-F10, 48 h; method in brief: as §1

SMILES | inhibition at 100 µM (B16-F10 [1]) | cytotoxicity (% decrease in viability) at 24 h [2] | inhibition at 500 µM (B16-F10 [3])
COc1ccc(/C=C/C(=O)O[C@H]2Cc3cc4ccc(=O)oc4cc3OC2(C)C)cc1 | 40.3% | -3.5% | 
CC(=O)Oc1ccccc1/C=C/C(=O)O[C@H]1Cc2cc3ccc(=O)oc3cc2OC1(C)C | 65.9% | 63.1% | 
CC1(C)Oc2cc3oc(=O)ccc3cc2C[C@@H]1OC(=O)/C=C/c1cccnc1 | 53.5% | 5% | 
COc1ccccc1/C=C/C(=O)O[C@H]1Cc2cc3ccc(=O)oc3cc2OC1(C)C | 63.7% | -5.1% | 
COc1cccc(/C=C/C(=O)O[C@H]2Cc3cc4ccc(=O)oc4cc3OC2(C)C)c1 | 37.9% | 14.5% | 
CC/C=C/C(=O)O[C@H]1Cc2cc3ccc(=O)oc3cc2OC1(C)C | 79.4% | 39.5% | 
CC1(C)Oc2cc3oc(=O)ccc3cc2C[C@@H]1OC/C=C/c1ccccc1 [PROGERININ] | 33.8% | -12.5% | 
CC(C)=CC(=O)O[C@H]1Cc2cc3ccc(=O)oc3cc2OC1(C)C [DECURSIN] | 71% | -9.7% | 
CC(=O)Oc1cc(/C=C/C(=O)O[C@H]2Cc3cc4ccc(=O)oc4cc3OC2(C)C)cc(OC(C)=O)c1OC(C)=O | 35.4% | 54.8% | 
CC1(C)Oc2cc3oc(=O)ccc3cc2C[C@@H]1OC(=O)/C=C/c1ccc(O)c(O)c1 | 43.5% | 67.6% | 
COc1cc(/C=C/C(=O)O[C@H]2Cc3cc4ccc(=O)oc4cc3OC2(C)C)cc(OC)c1OC | 18.8% | 4.1% | 
CCCCC(=O)O[C@H]1Cc2cc3ccc(=O)oc3cc2OC1(C)C | 76.5% | 10.4% | 
C/C=C(/C)C(=O)O[C@H]1Cc2cc3ccc(=O)oc3cc2OC1(C)C [DECURSINOL ANGELATE] | 74.5% | -2.4% | 
CC1(C)Oc2cc3oc(=O)ccc3cc2C[C@@H]1OC(=O)/C=C/c1ccccc1 [DIHYDROPYRANOCOUMARIN D2] | 72.1% | 0.8% | 
COc1ccc(/C=C/C(=O)O[C@H]2Cc3cc4ccc(=O)oc4cc3OC2(C)C)cc1OC | 42.4% | -1.4% | 
CC(=O)Oc1ccc(/C=C/C(=O)O[C@H]2Cc3cc4ccc(=O)oc4cc3OC2(C)C)cc1 | 76.1% | 58% | 
CC(=O)Oc1cccc(/C=C/C(=O)O[C@H]2Cc3cc4ccc(=O)oc4cc3OC2(C)C)c1 | 80.7% | 31.4% | 

SMILES | inhibition at 100 µM (B16-F10 [1]) | cytotoxicity (% decrease in viability) at 24 h [2] | inhibition at 500 µM (B16-F10 [3])
CC(=O)Oc1ccc(/C=C/C(=O)O[C@H]2Cc3cc4ccc(=O)oc4cc3OC2(C)C)cc1OC(C)=O | 30.7% | 49.4% | 
CC1(C)Oc2cc3oc(=O)ccc3cc2C[C@@H]1OC(=O)/C=C/c1cc(O)c(O)c(O)c1 | 59.2% | 42.9% | 
CC1(C)Oc2cc3oc(=O)ccc3cc2C[C@@H]1O [DECURSINOL] | 12.2% | 1.4% | 
OC[C@H]1O[C@@H](Oc2ccc(O)cc2)[C@H](O)[C@@H](O)[C@@H]1O [ARBUTIN] |  | -6.2% | 41%
C=CCCC(=O)O[C@H]1Cc2cc3ccc(=O)oc3cc2OC1(C)C | 36.4% | -0.4% | 
CC1(C)Oc2cc3oc(=O)ccc3cc2C[C@@H]1OC(=O)/C=C/c1cccc(O)c1 | 73.8% | 47.9% | 
CCCCCCCCCC(=O)O[C@H]1Cc2cc3ccc(=O)oc3cc2OC1(C)C | 79.3% | 28.2% | 
CC1(C)Oc2cc3oc(=O)ccc3cc2C[C@@H]1OC(=O)/C=C/c1cccs1 | 71.6% | -15.4% | 
CC1(C)Oc2cc3oc(=O)ccc3cc2C[C@@H]1OC(=O)/C=C/c1ccco1 | 33% | -1.4% | 
C=C(C)C(=O)O[C@H]1Cc2cc3ccc(=O)oc3cc2OC1(C)C | 58.1% | 58.4% | 
CC1(C)Oc2cc3oc(=O)ccc3cc2C[C@@H]1OC(=O)/C=C/c1ccccc1O | 76.8% | 74.2% | 
C/C=C(\C)C(=O)O[C@H]1Cc2cc3ccc(=O)oc3cc2OC1(C)C [DECURSINOL TIGLATE] | 71.5% | 16.4% | 
CC1(C)Oc2cc3oc(=O)ccc3cc2C[C@@H]1OC(=O)CCc1ccccc1 | 62.8% | -0.6% | 
C=CCC(=O)O[C@H]1Cc2cc3ccc(=O)oc3cc2OC1(C)C | -8.1% | 0.6% | 
CC(=O)O[C@H]1Cc2cc3ccc(=O)oc3cc2OC1(C)C | -5.7% | 3.7% | 
CC1(C)Oc2cc3oc(=O)ccc3cc2C[C@@H]1OC(=O)/C=C/c1ccc(O)cc1 | 66.4% | 65.8% | 
COc1ccccc1CCC(=O)O[C@H]1Cc2cc3ccc(=O)oc3cc2OC1(C)C | 68.9% | 6.1% | 
